The source of these data is ChEMBL document CHEMBL1123228, “Enantiomers of 3-(3,4-dihydroxyphenyl)- and 3-(3-hydroxyphenyl)-N-n-propylpiperidine: central pre- and postsynaptic dopaminergic effects and pharmacokinetics” (J Med Chem, 1986).

Data set [1] is described as follows: Michaelis-Menten constant was measured against adenylate cyclase stimulation of cAMP formation in striatal homogenates. In kind it is ADME, tissue-based. The following applies: tissue homogenate.
The test system of data set [2] is catechol-O-methyl transferase. The experiment in a line: Michaelis-Menten constant was measured for O-methylation (probably meta) by catechol-O-methyl transferase. In kind it is ADME. Put shortly:
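Crude rat liver COMT (105000g supernatant) at 37°C for 15 min with 0.1–0.00125 mM substrate, S-adenosyl-L-methionine, 10 mM MgCl2 and 50 mM phosphate pH 7.4 (final). Reaction stopped with perchloric acid; O-methyl product measured by HPLC-ECD. Km from Lineweaver-Burk plots, four experiments, each concentration in triplicate.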

A further data set has as its target D(1A) dopamine receptor (Rattus norvegicus, UniProt P18901). Briefly: In vitro affinity against Dopamine receptor D1 using [3H]SCH-23390 radioligand in rat striatal homogenate.
For the next data set, the target named is D(2) dopamine receptor (Rattus norvegicus, UniProt P61169). Briefly: In vitro affinity against Dopamine receptor D2 using [3H]DP-5,6-ADTN radioligand in rat striatal homogenate.
In data set [3] the test system is Rattus norvegicus. The experiment in a line: Presynaptic activity at the level of DA metabolism was determined at dose 45 umol/kg on striatal level of DOPAC. It is filed as functional. Put shortly:
(§1)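 Female Wistar rats given 45 μmol/kg sc; striatal DOPAC and HVA measured by HPLC with electrochemical detection, compared with saline controls by Student's t test.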

Data set [4] has as its system Rattus norvegicus. The experiment in a line: Presynaptic activity at the level of DA metabolism was determined at dose 45 umol/kg on striatal level of HVA. In kind it is functional. Put shortly:
as §1

The species named for data set [5] is Rattus norvegicus. Briefly: Dopa accumulation was evaluated in corpus striatum of male Sprague-Dawley rat. In kind it is functional. The procedure, abridged: (§2)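 Male Sprague-Dawley rats, 200–300 g; drug in saline given sc after NSD 1015 decarboxylase inhibition; Dopa measured by HPLC with electrochemical detection. Dose-response curves from four to six dose levels per substance and brain area; ED50 estimated as the dose giving half-maximal decrease of Dopa level.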

Data set [6] is filed under the species Rattus norvegicus. Briefly: Dopa accumulation was evaluated in limbic system of male Sprague-Dawley rat. It is filed as functional. The procedure, abridged:
as §2

The test system of data set [7] is Rattus norvegicus. The experiment in a line: Motor activity effect in reserpinized rat at 50 umol/kg, sc expressed as accumulation counts 0-30 min after treatment. It is filed as functional. Put shortly:
(§3)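 Male Sprague-Dawley rats given reserpine 5 mg/kg ip 18 h before; some also given tropolone 50 mg/kg 30 min before. Compound given sc in the neck, or ip where stated. Locomotion recorded by photocell motility meters, one rat per cage, as accumulated counts over 0–30 min, mean ± SEM.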

Data set [8] deals with Rattus norvegicus. Briefly: Motor activity effect in reserpinized rat with tropolone pretreatment at 5 umol/kg, sc expressed as accumulation counts 0-30 min after treatment. It is filed as functional. The procedure, abridged:
as §3

Data set [9] concerns Rattus norvegicus. The experiment in a line: Level of compound in rat striatum in the absence of tropolone at dose 40 umol/kg. It is filed as functional, organism-based. The procedure, abridged: (§4)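 Female Wistar rats (170–200 g), compound sc in saline (1 mL/kg), killed 60 min later, with or without tropolone (50 mg/kg ip) before dosing. Striatum, cerebellum and cortex were extracted in perchloric acid, cleaned on Sephadex G10 and analysed by HPLC-ECD (pH 4.0, 15% methanol, 600 mV). Recovery-corrected, n = 3.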

The test system of data set [10] is Rattus norvegicus. The experiment in a line: Level of compound in rat striatum by pretreatment of tropolone (50 mg/kg, ip, 30min) at dose 40 umol/kg. It is filed as functional, organism-based. The procedure, abridged: as §4
Data set [11] has as its system Rattus norvegicus. The experiment in a line: Level of compound in rat cortex in the absence of tropolone at dose 40 umol/kg. In kind it is functional, organism-based. The procedure, abridged: as §4
Data set [12] concerns Rattus norvegicus. The experiment in a line: Level of compound in rat cortex in the absence of tropolone at dose 8 umol/kg. It is filed as functional, organism-based. The procedure, abridged:
as §4

Data set [13] relates to Rattus norvegicus. The experiment in a line: Level of compound in rat striatum at dose 40 umol/kg. It is filed as functional, organism-based. Put shortly: as §4
In data set [14] the test system is Rattus norvegicus. Briefly: Level of compound in rat striatum at dose 8 umol/kg. It is filed as functional, organism-based. The procedure, abridged:
as §4

For data set [15], the system named is Rattus norvegicus. Briefly: Level of compound in rat striatum by pretreatment of tropolone (50 mg/kg, ip, 30min) at dose 8 umol/kg. In kind it is functional, organism-based. The procedure, abridged:
as §4

The subject of data set [16] is Rattus norvegicus. The experiment in a line: Level of compound in rat cerebellum at dose 40 umol/kg. It is filed as functional, organism-based. The procedure, abridged: as §4
Data set [17] deals with Rattus norvegicus. Briefly: Level of compound in rat cerebellum at dose 8 umol/kg. It is filed as functional, organism-based. Put shortly: as §4
The test system of data set [18] is Rattus norvegicus. Briefly: Level of compound in rat cerebellum by pretreatment of tropolone (50 mg/kg, ip, 30min) at dose 8 umol/kg. In kind it is functional, organism-based. The procedure, abridged:
as §4

Data set [19] deals with Rattus norvegicus. The experiment in a line: Level of compound in rat cerebellum in the absence of tropolone at dose 40 umol/kg. In kind it is functional, organism-based. The procedure, abridged:
as §4

Data set [20] relates to Rattus norvegicus. Briefly: Level of compound in rat cerebellum in the absence of tropolone at dose 8 umol/kg. It is filed as functional, organism-based. The procedure, abridged:
as §4

Data set [21] has as its system Rattus norvegicus. Briefly: Level of compound in rat cortex at dose 40 umol/kg. In kind it is functional, organism-based. The procedure, abridged:
as §4

In data set [22] the test system is Rattus norvegicus. Briefly: Level of compound in rat cortex at dose 8 umol/kg. It is filed as functional, organism-based. The procedure, abridged: as §4
Data set [23] has as its system Rattus norvegicus. The experiment in a line: Level of compound in rat cortex by pretreatment of tropolone (50 mg/kg, ip, 30min) at dose 40 umol/kg. In kind it is functional, organism-based. Put shortly:
as §4

Data set [24] has as its system Rattus norvegicus. The experiment in a line: Level of compound in rat cortex by pretreatment of tropolone (50 mg/kg, ip, 30min) at dose 8 umol/kg. In kind it is functional, organism-based. The procedure, abridged:
as §4

For data set [25], the species on record is Rattus norvegicus. The experiment in a line: Maximal cAMP production in rat striatal homogenates. It is filed as functional. The procedure, abridged: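 cAMP formation in rat striatal homogenates was read with an automated adenylate cyclase assay.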
The nature of data set [26]: Ratio of Vmax/Km was measured. In kind it is ADME. The procedure, abridged:
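Crude COMT from rat liver (KCl homogenate, 105000g supernatant). Incubated at 37 °C in 50 mM phosphate buffer pH 7.4 with 10 mM MgCl2, S-adenosyl-L-methionine ([…] as printed), and substrate at 0.1–0.00125 mM (final concentrations), 15 min. Stopped with perchloric acid; the O-methylated product was measured by HPLC-electrochemical detection. Km and Vmax from Lineweaver-Burk plots of four experiments, each concentration run in triplicate.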

The test system of data set [27] is Rattus norvegicus. Briefly: Level of compound in rat cerebellum by pretreatment of tropolone (50 mg/kg, ip, 30min) at dose 40 umol/kg. In kind it is functional, organism-based. The procedure, abridged:
as §4

D(2) dopamine receptor, sequence (P61169 whole entry): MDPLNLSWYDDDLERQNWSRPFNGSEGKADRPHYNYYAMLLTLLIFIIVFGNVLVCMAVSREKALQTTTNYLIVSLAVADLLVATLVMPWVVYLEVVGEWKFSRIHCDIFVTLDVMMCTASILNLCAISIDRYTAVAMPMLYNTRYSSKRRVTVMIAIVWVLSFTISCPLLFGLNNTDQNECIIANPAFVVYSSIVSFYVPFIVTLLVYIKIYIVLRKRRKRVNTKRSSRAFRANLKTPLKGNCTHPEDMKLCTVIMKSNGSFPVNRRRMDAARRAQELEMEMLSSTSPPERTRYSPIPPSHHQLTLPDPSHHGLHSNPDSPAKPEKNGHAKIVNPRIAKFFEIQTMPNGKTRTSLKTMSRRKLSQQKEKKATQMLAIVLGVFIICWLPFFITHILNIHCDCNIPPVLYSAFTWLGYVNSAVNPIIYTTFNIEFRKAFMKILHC
D(1A) dopamine receptor, sequence (P18901 whole entry): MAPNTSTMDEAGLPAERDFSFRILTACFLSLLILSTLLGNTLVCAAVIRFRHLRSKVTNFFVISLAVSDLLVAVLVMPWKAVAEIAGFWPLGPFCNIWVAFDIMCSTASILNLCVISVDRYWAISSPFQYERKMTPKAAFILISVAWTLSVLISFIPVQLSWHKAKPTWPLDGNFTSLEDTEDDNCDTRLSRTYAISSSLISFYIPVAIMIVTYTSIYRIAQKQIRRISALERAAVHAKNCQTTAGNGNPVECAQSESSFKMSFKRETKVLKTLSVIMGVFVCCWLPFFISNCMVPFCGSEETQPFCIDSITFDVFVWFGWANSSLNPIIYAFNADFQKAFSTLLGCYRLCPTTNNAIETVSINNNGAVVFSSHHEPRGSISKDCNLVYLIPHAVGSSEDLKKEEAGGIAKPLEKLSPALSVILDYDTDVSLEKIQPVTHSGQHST

On to `NCCc1ccc(O)c(O)c1` [DOPAMINE], for which the Km in data set [1] stood at 7.8 µM.

`CCCN1CCC[C@H](c2ccc(O)c(O)c2)C1`: the Km in [1] was determined as 65 µM; in data set [2], 121 µM. Also, the values for the Ki at D(1A) dopamine receptor and at D(2) dopamine receptor were 57.8 µM and 0.011 µM, respectively. The Control in the data set with Rattus norvegicus [3] is reported as 65%; in the data set on Rattus norvegicus [4], 49%. The ED50 amounted to 7 µmol/kg in the data set listed under Rattus norvegicus [5] and 6.2 µmol/kg in the data set listed under Rattus norvegicus [6]. Further, the results for the Motor activity in the data set on Rattus norvegicus [7] and with Rattus norvegicus [8] were 24 and 20, respectively. The Level came out at 112 pmol/g in the data set with Rattus norvegicus [9]; 5850 pmol/g in the data set with Rattus norvegicus [10]; 227 pmol/g in the data set on Rattus norvegicus [11]; 18 pmol/g in the data set with Rattus norvegicus [12]; 6000 pmol/g with Rattus norvegicus [13]; 1620 pmol/g in the data set with Rattus norvegicus [14]. The Level in the data set on Rattus norvegicus [15] is 1380 pmol/g; with Rattus norvegicus [16], 4340 pmol/g; with Rattus norvegicus [17], 1550 pmol/g; in the data set with Rattus norvegicus [18] it was 1910 pmol/g; in the data set with Rattus norvegicus [19], 150 pmol/g; in the data set with Rattus norvegicus [20] it was 22 pmol/g. For the same compound, the Level in the data set on Rattus norvegicus [21] is 9540 pmol/g; with Rattus norvegicus [22], 2750 pmol/g; with Rattus norvegicus [23], 8470 pmol/g; with Rattus norvegicus [24], 2050 pmol/g; in the data set on Rattus norvegicus [27], 7200 pmol/g. For the same compound, the Production (pM (mg of protein)-1) in the data set listed under Rattus norvegicus [25] was 46. Also, the Ratio in data set [26] is on record as 346.
